Measured values: ChEMBL document CHEMBL2439968, “Spectroscopic identification and anti-biofilm properties of polar metabolites from the medicinal plant Helichrysum italicum against Pseudomonas aeruginosa” (2013)
Calls of active or inactive are those of the source. No cut-off for these calls is given here.

Experiments:
Pseudomonas aeruginosa [1] = assay: Antimicrobial activity against Pseudomonas aeruginosa PaM02 at > 128 ug/ml by microtitre plate reader analysis; format: functional, organism-based
In short: (§1)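 Clinical mucoid strain grown overnight in LB broth at 37 °C and diluted with saline to OD600 around 1, then 100-fold. Compound in LB was added to an equal volume of cells, giving a final 5.0 × 10^5 CFU/ml and 128 µg/ml compound. Negative control was LB plus the matching DMSO level, with sterility and no-compound wells. Growth was read as turbidity at 600 nm; tobramycin served as positive control.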

Pseudomonas aeruginosa [2] = assay: Antimicrobial activity against Pseudomonas aeruginosa PaM02 assessed as growth inhibition at 0.245 umol/ml by microtitre plate reader analysis; format: functional; in short: as §1
Pseudomonas aeruginosa [3] = assay: Bactericidal activity against Pseudomonas aeruginosa PaM02 at 128 ug/ml after 4 hrs by time kill analysis (reference value: 2.322 log10 CFU/ml); format: functional
Pseudomonas aeruginosa [4] = assay: Bactericidal activity against Pseudomonas aeruginosa PaM02 at 128 ug/ml after 16 hrs by time kill analysis (reference value: 2.322 log10 CFU/ml); format: functional
Pseudomonas aeruginosa [5] = assay: Bactericidal activity against Pseudomonas aeruginosa PaM02 at 128 ug/ml after 8 hrs by time kill analysis (reference value: 2.322 log10 CFU/ml); format: functional
Pseudomonas aeruginosa [6] = assay: Bactericidal activity against Pseudomonas aeruginosa PaM02 at 128 ug/ml after 24 hrs by time kill analysis (reference value: 2.322 log10 CFU/ml); format: functional
Pseudomonas aeruginosa [7] = assay: Antimicrobial activity against Pseudomonas aeruginosa PaM02 biofilm at 128 ug/ml after 24 hrs by crystal violet staining-based ELISA reader analysis; format: functional; conditions: PaM02, 24 h
In short: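 Preformed biofilm was grown from 100 µL of 1.0 × 10^7 CFU/ml inoculum for 24 h at 37 °C in polystyrene wells. Planktonic cells were removed and wells rinsed with PBS. Compound at 128 µg/ml final in LB was added for a further 24 h at 37 °C. Biofilm was stained with 1% crystal violet, destained with 95% ethanol and read at 570 nm. Reduction = [(Ac−At)/Ac] × 100 versus LB/DMSO controls.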

Pseudomonas aeruginosa [8] = assay: Antimicrobial activity against Pseudomonas aeruginosa PaM02 assessed as growth inhibition at 0.315 umol/ml by microtitre plate reader analysis; format: functional; in short: as §1
Pseudomonas aeruginosa [9] = assay: Antimicrobial activity against Pseudomonas aeruginosa PaM02 assessed as growth inhibition at 0.323 umol/ml by microtitre plate reader analysis; format: functional; in short: as §1
Pseudomonas aeruginosa [10] = assay: Antimicrobial activity against Pseudomonas aeruginosa PaM02 assessed as growth inhibition at 0.008 umol/ml by microtitre plate reader analysis; format: functional; in short: as §1
Pseudomonas aeruginosa [11] = assay: Inhibition of biofilm formation of Pseudomonas aeruginosa PaM02 at 128 ug/ml after 24 hrs by crystal violet staining-based ELISA reader analysis; format: functional; conditions: PaM02, 24 h
In short: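 Prevention assay: compound at 128 µg/ml final in LB was incubated in polystyrene wells overnight at 4 °C, aspirated, and wells washed with PBS. Wells were seeded with 100 µL of 1.0 × 10^7 CFU/ml inoculum and incubated 24 h at 37 °C. Biofilm was stained with 1% crystal violet, destained with 95% ethanol and read at 570 nm. Inhibition = [(Ac−At)/Ac] × 100 versus LB-preincubated controls.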

SMILES: COc1cc(/C=C/c2ccc(O[C@@H]3O[C@H](COC(=O)CC(=O)O)[C@@H](O)[C@H](O)[C@H]3O)cc2)oc(=O)c1
- Activity (Pseudomonas aeruginosa [1]): inactive

SMILES: COc1cc2c(c(O[C@@H]3O[C@H](CO)[C@@H](O)[C@H](O)[C@H]3O)c1)C(=O)OC2
- Activity (Pseudomonas aeruginosa [1]): inactive

SMILES: COc1cc([C@H]2Oc3c(OC)cc(CCCO)cc3[C@@H]2CO)ccc1O[C@@H]1O[C@H](CO)[C@@H](O)[C@H](O)[C@H]1O
- growth inhibition (GI) (Pseudomonas aeruginosa [2]): 21%
- Activity (Pseudomonas aeruginosa [3]): 2.043 log10CFU/ml
- Activity (Pseudomonas aeruginosa [4]): 1.811 log10CFU/ml
- Activity (Pseudomonas aeruginosa [5]): 1.858 log10CFU/ml
- Activity (Pseudomonas aeruginosa [6]): 1.765 log10CFU/ml

SMILES: C=C(CO)[C@@H]1Oc2ccc(C(C)=O)cc2[C@@H]1O[C@@H]1O[C@H](CO)[C@@H](O)[C@H](O)[C@H]1O
- Activity (Pseudomonas aeruginosa [1]): inactive
- inhibition at 128 µg/mL (Pseudomonas aeruginosa [7]): 9%

SMILES: COc1cc(/C=C/c2ccc(O[C@@H]3O[C@H](CO)[C@@H](O)[C@H](O)[C@H]3O)cc2)oc(=O)c1
- Activity (Pseudomonas aeruginosa [3]): 1.157 log10CFU/ml
- Activity (Pseudomonas aeruginosa [4]): 1.055 log10CFU/ml
- Activity (Pseudomonas aeruginosa [5]): 1.103 log10CFU/ml
- growth inhibition (GI) (Pseudomonas aeruginosa [8]): 53%
- Activity (Pseudomonas aeruginosa [6]): 1.045 log10CFU/ml

SMILES: C=C(CO[C@@H]1O[C@H](CO)[C@@H](O)[C@H](O)[C@H]1O)[C@@H]1Oc2ccc(C(C)=O)cc2[C@@H]1O
- Activity (Pseudomonas aeruginosa [3]): 2.136 log10CFU/ml
- Activity (Pseudomonas aeruginosa [4]): 1.927 log10CFU/ml
- Activity (Pseudomonas aeruginosa [5]): 1.974 log10CFU/ml
- Activity (Pseudomonas aeruginosa [6]): 1.881 log10CFU/ml
- growth inhibition (GI) (Pseudomonas aeruginosa [9]): 17%
- inhibition at 128 µg/mL (Pseudomonas aeruginosa [7]): 16%

SMILES: O=C(/C=C/c1ccc(O)c(O)c1)O[C@@H]1C[C@](O)(C(=O)O)C[C@@H](OC(=O)/C=C/c2ccc(O)c(O)c2)[C@H]1O
- Activity (Pseudomonas aeruginosa [1]): inactive

SMILES: COc1cc(=O)oc([C@H]2[C@H](c3ccc(O[C@@H]4O[C@H](CO)[C@@H](O)[C@H](O)[C@H]4O)cc3)[C@H](c3cc(OC)cc(=O)o3)[C@H]2c2ccc(O[C@@H]3O[C@H](CO)[C@@H](O)[C@H](O)[C@H]3O)cc2)c1
- Activity (Pseudomonas aeruginosa [1]): inactive

SMILES: COc1cc2c(c(O[C@@H]3O[C@H](COC(=O)CC(=O)O)[C@@H](O)[C@H](O)[C@H]3O)c1)C(=O)OC2
- Activity (Pseudomonas aeruginosa [1]): inactive
- inhibition at 128 µg/mL (Pseudomonas aeruginosa [7]): 27%

SMILES: NC[C@H]1O[C@H](O[C@H]2[C@H](O)[C@@H](O[C@H]3O[C@H](CO)[C@@H](O)[C@H](N)[C@H]3O)[C@H](N)C[C@@H]2N)[C@H](N)C[C@@H]1O [TOBRAMYCIN]
- growth inhibition (GI) (Pseudomonas aeruginosa [10]): 100%

SMILES: COc1cc(/C=C/c2ccc(O[C@@H]3O[C@H](COC(=O)CC(C)(O)CC(=O)O)[C@@H](O)[C@H](O)[C@H]3O)cc2)oc(=O)c1 (some centres undefined)
- Activity (Pseudomonas aeruginosa [1]): inactive

SMILES: O=C(/C=C/c1ccc(O)c(O)c1)O[C@@H]1C[C@](O)(C(=O)O)C[C@@H](O)[C@H]1O [CHLOROGENIC ACID]
- Activity (Pseudomonas aeruginosa [1]): inactive
- inhibition at 128 µg/mL (Pseudomonas aeruginosa [11]): 45%

SMILES: O=C1OCc2cc(O)cc(O[C@@H]3O[C@H](CO)[C@@H](O)[C@H](O)[C@H]3O)c21
- Activity (Pseudomonas aeruginosa [1]): inactive
